Data set [1] concerns the target T1, ABCC1 (MRP1) (Homo sapiens, UniProt P33527). Briefly: Transport inhibition assay: calcein-AM in BHK21-ABCC1 cells, flow cytometry. As to conditions: for Inhibition (% ± SD) ABCC1 (MRP1) 10 μM: 10 μM compound; for Inhibition (% ± SD) ABCC1 (MRP1) 10 μM / Inhibition (% ± SD) ABCC1 (MRP1) 50 μM: calcein-AM 0.15 μM, relative to verapamil 30 μM (100%); for Inhibition (% ± SD) ABCC1 (MRP1) 50 μM: 50 μM compound.

Data set [2] deals with T2, ABCB1 (P-gp) (Homo sapiens, UniProt P08183). Briefly: Transport inhibition assay: rhodamine 123 in NIH3T3-ABCB1 cells, flow cytometry. Conditions: for Inhibition (% ± SD) ABCB1 (P-gp) 10 μM: 10 μM compound; for Inhibition (% ± SD) ABCB1 (P-gp) 10 μM / Inhibition (% ± SD) ABCB1 (P-gp) 50 μM: rhodamine 123 5 μM, relative to GF120918 0.5 μM (100%); for Inhibition (% ± SD) ABCB1 (P-gp) 50 μM: 50 μM compound. Background: Flow cytometry measures light scatter and fluorescence of single cells or particles in a stream.

The target of data set [3] is T3, ABCG2 (BCRP) (Homo sapiens, UniProt Q9UNQ0).
T3 sequence (Q9UNQ0 1-655): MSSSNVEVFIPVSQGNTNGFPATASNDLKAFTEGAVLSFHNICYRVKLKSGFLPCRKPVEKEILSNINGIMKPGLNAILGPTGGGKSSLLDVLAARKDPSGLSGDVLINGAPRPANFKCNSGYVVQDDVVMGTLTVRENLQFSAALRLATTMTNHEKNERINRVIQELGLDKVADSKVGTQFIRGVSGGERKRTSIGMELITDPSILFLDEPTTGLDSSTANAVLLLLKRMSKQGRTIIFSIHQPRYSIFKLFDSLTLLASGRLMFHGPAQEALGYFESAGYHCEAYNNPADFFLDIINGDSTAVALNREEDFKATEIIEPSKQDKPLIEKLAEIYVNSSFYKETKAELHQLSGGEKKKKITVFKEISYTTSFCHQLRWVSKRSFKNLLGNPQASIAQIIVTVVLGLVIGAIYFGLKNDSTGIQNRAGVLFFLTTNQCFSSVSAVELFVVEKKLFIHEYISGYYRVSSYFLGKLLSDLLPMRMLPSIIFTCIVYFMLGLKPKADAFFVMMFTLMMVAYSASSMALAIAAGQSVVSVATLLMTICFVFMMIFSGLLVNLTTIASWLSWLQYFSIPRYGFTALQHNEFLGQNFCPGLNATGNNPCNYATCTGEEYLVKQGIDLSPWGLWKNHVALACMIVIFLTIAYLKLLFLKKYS
Conditions: for Inhibition (% ± SD) ABCG2 (BCRP) 10 μM: 10 μM compound; for Inhibition (% ± SD) ABCG2 (BCRP) 10 μM / Inhibition (% ± SD) ABCG2 (BCRP) 50 μM: mitoxantrone 5 μM, 30 min, relative to Ko143 0.5 μM (100%); for Inhibition (% ± SD) ABCG2 (BCRP) 50 μM: 50 μM compound.

Data set [4] addresses T4, ABCG2 (Homo sapiens, UniProt Q9UNQ0).
T4 sequence (Q9UNQ0 1-655): T3 sequence (Q9UNQ0 1-655)
Conditions: cited from earlier work.

The test system of the next data set is HEK293-ABCG2 cells. In words: Chemosensitization assay, co-treatment with SN-38, MTT, 72 h. In kind it is cell-based, human. As to conditions: co-treatment with SN-38 0.05 μM, 11 at saturating concentration, Ko143 at 0.5 μM.
For data set [5] the following is noted: cited from earlier work.
Data set [6] addresses T3, ABCG2 (BCRP).
The target of data set [7] is T2, ABCB1 (P-gp).
Data set [8] deals with T1, ABCC1 (MRP1).
Data set [9] deals with HEK293 and HEK293-ABCG2 cells. Briefly: Cell viability MTT assay, 72 h. The class given is cell-based, human. Summed up: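 Parental HEK293 and HEK293-ABCG2 cells were seeded at 1.5×10^4 cells/well, left overnight, then exposed to test compound at 0.19–100 μM for 72 h at 37 °C under 5% CO2. Medium was replaced with 0.5 mg mL−1 MTT for 4 h. Formazan was dissolved in DMSO/ethanol (1:1) and absorbance read at 570 nm.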
On the technique in general: Tetrazolium dyes change colour on reduction, which living cells bring about.

Data set [10] addresses T4, ABCG2. The class given is biochemical.
A further data set deals with ABCG2 mRNA expression. Briefly: mRNA expression levels by qPCR in HEK293-ABCG2 cells. The class given is cell-based, human. As to conditions: 50 μM, 72 h. In general terms: Quantitative PCR measures a nucleic acid by following its amplification.
[11] abbreviates: human, probe mitoxantrone (5 μM).

The text below walks through data of article PMC11069345 (Bioorganic chemistry, 2024).

Like-named read-outs stand apart in the source and are kept apart here. Where only a bound is given, the exact number is not on record here.

As usually defined, the inhibition is the drop in the measured response relative to a control, in per cent. Usually IC50 stands for the midpoint of a concentration-inhibition curve. High values mean a need for much substance, low ones inhibition by little substance.

T1 sequence (P33527 whole entry): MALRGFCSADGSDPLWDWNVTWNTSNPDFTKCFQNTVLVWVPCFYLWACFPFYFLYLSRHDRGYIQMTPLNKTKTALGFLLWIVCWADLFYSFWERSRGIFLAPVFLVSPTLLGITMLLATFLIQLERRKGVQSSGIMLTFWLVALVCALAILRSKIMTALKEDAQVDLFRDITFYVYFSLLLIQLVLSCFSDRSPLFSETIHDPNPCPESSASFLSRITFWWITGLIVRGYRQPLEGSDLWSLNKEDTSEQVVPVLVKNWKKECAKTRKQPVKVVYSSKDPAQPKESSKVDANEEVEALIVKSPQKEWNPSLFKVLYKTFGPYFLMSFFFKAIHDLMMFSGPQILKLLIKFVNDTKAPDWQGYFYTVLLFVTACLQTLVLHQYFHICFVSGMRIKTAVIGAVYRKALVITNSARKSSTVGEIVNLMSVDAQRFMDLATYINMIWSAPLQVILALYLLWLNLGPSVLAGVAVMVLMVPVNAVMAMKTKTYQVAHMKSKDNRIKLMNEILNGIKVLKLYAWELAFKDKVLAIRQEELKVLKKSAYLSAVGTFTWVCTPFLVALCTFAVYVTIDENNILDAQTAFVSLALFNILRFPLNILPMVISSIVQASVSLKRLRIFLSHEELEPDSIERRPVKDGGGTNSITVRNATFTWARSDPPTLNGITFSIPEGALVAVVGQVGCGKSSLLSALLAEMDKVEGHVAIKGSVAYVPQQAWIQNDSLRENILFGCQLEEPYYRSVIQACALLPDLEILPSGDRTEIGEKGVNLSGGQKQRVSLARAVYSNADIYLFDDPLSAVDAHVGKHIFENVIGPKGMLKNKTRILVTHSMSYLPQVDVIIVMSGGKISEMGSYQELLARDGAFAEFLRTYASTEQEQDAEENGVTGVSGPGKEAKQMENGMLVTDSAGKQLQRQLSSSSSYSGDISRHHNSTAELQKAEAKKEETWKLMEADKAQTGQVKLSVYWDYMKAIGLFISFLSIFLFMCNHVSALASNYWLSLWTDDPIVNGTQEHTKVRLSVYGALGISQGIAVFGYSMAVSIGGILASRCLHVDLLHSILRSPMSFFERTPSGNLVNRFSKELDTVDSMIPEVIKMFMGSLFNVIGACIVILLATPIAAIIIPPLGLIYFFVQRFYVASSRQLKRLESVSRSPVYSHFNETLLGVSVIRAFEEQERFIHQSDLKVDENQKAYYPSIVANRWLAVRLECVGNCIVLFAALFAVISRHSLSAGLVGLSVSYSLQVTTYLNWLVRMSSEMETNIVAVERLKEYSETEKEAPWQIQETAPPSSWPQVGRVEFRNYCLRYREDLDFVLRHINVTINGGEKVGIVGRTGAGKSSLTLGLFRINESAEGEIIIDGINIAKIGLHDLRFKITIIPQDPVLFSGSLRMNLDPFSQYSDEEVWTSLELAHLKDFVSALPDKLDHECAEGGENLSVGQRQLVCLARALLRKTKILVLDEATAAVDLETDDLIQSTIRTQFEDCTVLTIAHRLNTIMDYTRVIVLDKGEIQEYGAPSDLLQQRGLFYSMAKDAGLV
T2 sequence (P08183 whole entry): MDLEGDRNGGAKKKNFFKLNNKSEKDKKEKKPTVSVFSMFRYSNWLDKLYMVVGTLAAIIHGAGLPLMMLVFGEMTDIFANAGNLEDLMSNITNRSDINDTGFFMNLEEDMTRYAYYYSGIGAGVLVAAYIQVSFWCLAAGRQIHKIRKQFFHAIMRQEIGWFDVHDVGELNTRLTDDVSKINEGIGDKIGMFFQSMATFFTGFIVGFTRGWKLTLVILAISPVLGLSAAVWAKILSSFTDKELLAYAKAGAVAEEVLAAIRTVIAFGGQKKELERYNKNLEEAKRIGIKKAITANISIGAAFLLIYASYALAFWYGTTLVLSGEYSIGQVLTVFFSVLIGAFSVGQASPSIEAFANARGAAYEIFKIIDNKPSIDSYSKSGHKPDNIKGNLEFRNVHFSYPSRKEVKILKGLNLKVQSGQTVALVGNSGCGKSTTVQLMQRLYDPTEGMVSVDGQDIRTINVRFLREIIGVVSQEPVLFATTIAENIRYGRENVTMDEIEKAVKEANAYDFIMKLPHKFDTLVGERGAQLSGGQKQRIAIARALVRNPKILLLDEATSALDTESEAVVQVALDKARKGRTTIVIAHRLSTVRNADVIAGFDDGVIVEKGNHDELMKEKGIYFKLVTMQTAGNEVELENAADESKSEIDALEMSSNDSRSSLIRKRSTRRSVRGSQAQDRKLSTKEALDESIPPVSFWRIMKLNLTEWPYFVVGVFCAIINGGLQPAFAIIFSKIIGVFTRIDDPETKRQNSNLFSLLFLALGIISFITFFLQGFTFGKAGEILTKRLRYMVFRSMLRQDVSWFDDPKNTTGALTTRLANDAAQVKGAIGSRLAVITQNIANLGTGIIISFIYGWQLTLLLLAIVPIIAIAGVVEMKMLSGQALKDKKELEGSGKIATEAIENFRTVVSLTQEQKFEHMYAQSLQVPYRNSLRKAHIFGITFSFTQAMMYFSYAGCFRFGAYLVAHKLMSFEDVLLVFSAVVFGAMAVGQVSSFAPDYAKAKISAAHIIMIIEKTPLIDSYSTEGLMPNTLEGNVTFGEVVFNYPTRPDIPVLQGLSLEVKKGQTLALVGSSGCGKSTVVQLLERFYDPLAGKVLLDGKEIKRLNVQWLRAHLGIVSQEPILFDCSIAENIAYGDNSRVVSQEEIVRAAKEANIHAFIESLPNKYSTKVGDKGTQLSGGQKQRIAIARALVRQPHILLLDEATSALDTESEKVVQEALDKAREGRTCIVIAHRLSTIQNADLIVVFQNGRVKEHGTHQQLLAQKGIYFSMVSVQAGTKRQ

Turning to `C=CCc1ccc(OC)c(-c2cc(CC=C)cc(O)c2O)c1` [Compound 13, 5,5’-diallyl-2’-methoxy-[1,1’-biphenyl]-2,3-diol], the inhibition at 30 min, 10 μM on ABCC1 (MRP1) [1] (probe calcein-AM (0.15 μM)) was 2.9 ± 4.3%; at ABCB1 (P-gp) [2] (probe rhodamine 123 (5 μM)) it was 1.1 ± 4.6%; against ABCG2 (BCRP) [3] (setting [11]), 4 ± 4.4%. Besides, the values for the inhibition at 30 min, 50 μM at ABCC1 (MRP1) [1] (probe calcein-AM (0.15 μM)), at ABCB1 (P-gp) [2] (probe rhodamine 123 (5 μM)) and against ABCG2 (BCRP) [3] (setting [11]) were 4.7 ± 6.4%, -1.2 ± 1.8% and 19.5 ± 4.4%, respectively.

With `C=CCc1ccc(O)c(-c2ccc(O)c(CC=C)c2)c1` [honokiol], at ABCG2 [4], the “Transport by ABCG2 (substrate)” value is “substrates of ABCG2”.

For `COc1ccc2c3c([nH]c2c1)[C@H](CC(C)C)N1C(=O)[C@H](CCC(=O)OC(C)(C)C)NC(=O)[C@@H]1C3` [Ko143, reference compound], in the data set with HEK293-ABCG2 cells, the “Reversion of ABCG2-mediated resistance to SN-38 (cell viability)” value is “same percentage of cell viability as the observed for HEK293 cells exposed to SN-38 alone”. In addition, in data set [5], the “IG50 (cytotoxicity)” value is 18 to 34 µM.

Turning to `C=CCc1ccc(O)c(-c2cc(CC=C)ccc2O)c1` [magnolol], the “Transport by ABCG2 (substrate)” value at ABCG2 [4] is “substrates of ABCG2”.

Consider `C=CCc1ccc(OC)c(-c2cc(CC=C)ccc2OC)c1` [Compound 12], for which, at ABCG2 (BCRP) [6], the “Inhibition (% ± SD) ABCG2 (BCRP) 10 μM” value stood at 5.9 ± 10.9% and the “Inhibition (% ± SD) ABCG2 (BCRP) 50 μM” value is given as 32.8 ± 5.5%. For the same compound, at ABCB1 (P-gp) [7], the “Inhibition (% ± SD) ABCB1 (P-gp) 10 μM” value is −1.1 ± 1.5% and the “Inhibition (% ± SD) ABCB1 (P-gp) 50 μM” value is recorded as −0.5 ± 2.1%. For the same compound, at ABCC1 (MRP1) [8], the “Inhibition (% ± SD) ABCC1 (MRP1) 10 μM” value amounted to 2.6 ± 1.8% and the “Inhibition (% ± SD) ABCC1 (MRP1) 50 μM” value was found to be 9.1 ± 3.3%.

As for `C=CCc1ccc(O)c(-c2cc(CC=C)ccc2OC)c1` [Compound 11], the “Concentration with cytotoxic effect” value in [9] (0.19 – 100 μM tested, HEK293 and HEK293-ABCG2) is above 100 µM. Besides, the “IG50 (concentration that reduces 50% of the cell viability)” value in [9] (estimated) is above 100 µM. For the same compound, the “Stimulation of ABCG2 ATPase activity” value on ABCG2 [10] is listed as ~ 60%. Further, the “Inhibition of ABCG2 ATPase activity” value at ABCG2 [10] (50 µM) is ~ 30%. In addition, the “Effect on mRNA ABCG2 expression levels” value with ABCG2 mRNA expression is “did not significantly affect the transcriptional levels of ABCG2”. Also, the “Reversion of ABCG2-mediated resistance to SN-38 (cell viability)” value with HEK293-ABCG2 cells is reported as “completely revert the MDR phenotype mediated by ABCG2”. Further, at ABCG2 (BCRP) [6], the “Extent of ABCG2 inhibition (partial or complete inhibitor)” value is “complete ABCG2 inhibitor”, the IC50 was found to be 9.5 µM, the “Inhibition (% ± SD) ABCG2 (BCRP) 10 μM” value was determined as 62.0 ± 11.9% and the “Type of inhibition (Lineweaver-Burk plot)” value is listed as “mixed type of inhibition”. Also, on ABCB1 (P-gp) [7], the “Inhibition (% ± SD) ABCB1 (P-gp) 10 μM” value is reported as −0.7 ± 1.2% and the “Inhibition (% ± SD) ABCB1 (P-gp) 50 μM” value turned out to be 2.8 ± 3.8%. Moreover, on ABCC1 (MRP1) [8], the “Inhibition (% ± SD) ABCC1 (MRP1) 10 μM” value came to 4.9 ± 7.0% and the “Inhibition (% ± SD) ABCC1 (MRP1) 50 μM” value came out at 11.5 ± 5.8%.

With `CCCc1ccc(O)c(-c2cc(CCC)ccc2O)c1` [Compound 14], on ABCC1 (MRP1) [1], the “Inhibition (% ± SD) ABCC1 (MRP1) 10 μM” value is recorded as 5.6 ± 5.5% and the “Inhibition (% ± SD) ABCC1 (MRP1) 50 μM” value is listed as 16.0 ± 10.7%. On ABCB1 (P-gp) [2], the “Inhibition (% ± SD) ABCB1 (P-gp) 10 μM” value is reported as 0.5 ± 0.9% and the “Inhibition (% ± SD) ABCB1 (P-gp) 50 μM” value is recorded as −6.4 ± 0.3%. Besides, on ABCG2 (BCRP) [3], the “Inhibition (% ± SD) ABCG2 (BCRP) 10 μM” value turned out to be 1.8 ± 1.7% and the “Inhibition (% ± SD) ABCG2 (BCRP) 50 μM” value stood at 19.5 ± 4.5%.

As for `CCCc1ccc(O)c(-c2cc(CCC)ccc2OC)c1` [Compound 15], at ABCC1 (MRP1) [1], the “Inhibition (% ± SD) ABCC1 (MRP1) 10 μM” value is listed as 4.3 ± 3.9% and the “Inhibition (% ± SD) ABCC1 (MRP1) 50 μM” value is 5.8 ± 4.1%. Besides, on ABCB1 (P-gp) [2], the “Inhibition (% ± SD) ABCB1 (P-gp) 10 μM” value was 0.2 ± 0.8% and the “Inhibition (% ± SD) ABCB1 (P-gp) 50 μM” value is given as 2.0 ± 1.9%. Moreover, at ABCG2 (BCRP) [3], the “Inhibition (% ± SD) ABCG2 (BCRP) 10 μM” value worked out at 1.1 ± 5.4% and the “Inhibition (% ± SD) ABCG2 (BCRP) 50 μM” value is 20.4 ± 1.7%.
